{
  "source": "PubChem BioAssay AID504676",
  "about": "(Southern Research Specialized Biocontainment Screening …, 2011)",
  "tested_on": "E. coli EV36 K1 capsule, T7 phage lysis, OD600",
  "assay": "capsule removal specificity in E. coli EV36 – T7 phage, EV36 K1:K-12 hybrid, OD600, set 3, selectivity assay for bacterial capsule biogenesis inhibitor project, dose response (AID 504676)",
  "how_it_was_run": "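Technique: OD600 absorbance | Assay system: E. coli EV36, a K1/K-12 hybrid, from overnight culture diluted 1:100 | Incubation: 1.5 h pre-phage compound exposure, 3 h post-infection, 37 °C shaking | Dosing: Dose series from 0.39 to 100 µM final, 1% DMSO | Medium: LB growth medium | Evaluation: Lysis by OD600 decrease after T7 infection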",
  "data": [
    {"smiles": "COc1ccc2nc(NC(=O)c3cccs3)sc2c1", "values": [
      {"measurement": "IC50", "value": 5.9, "unit": "µM"}
    ]},
    {"smiles": "COc1ccc2nc(NC(=O)c3ccco3)sc2c1", "values": [
      {"measurement": "IC50", "value": 22.9, "unit": "µM"}
    ]}
  ]
}
